High-throughput results (PubChem BioAssay)
CCR6 antag = CCR6 (human) receptor antagonism | inhibition, % at 20 µM | hit rate 0.49% among 340,000 | P51684 | CHO-K1 CCR6 PathHunter beta-arrestin, luminescence, CCL20-stimulated | AID 493098;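 active = compounds whose inhibition of the agonist-driven luminescence signal at 20 µM reaches about 50%, limit read from the data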;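 also: cells stimulated with CCL20 at 14 nM final; plate controls were DMSO with CCL20 for no effect and DMSO without agonist for full effect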
CXCR6 inh = blocks human CXCR6 beta-arrestin recruitment | O00574 | CHO-K1 PathHunter CXCR6 beta-arrestin, luminescence | inhibition, % at 20 µM | hit rate 0.36% among 360,000; in the data active = inhibition above about 34%, passing the limit was not always enough;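 also: antagonist mode with CXCL16 agonist at 10 nM final; 0% = 10 nM CXCL16 with DMSO and 100% = unstimulated wells without agonist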
Target sequence (O00574 whole entry, looked up): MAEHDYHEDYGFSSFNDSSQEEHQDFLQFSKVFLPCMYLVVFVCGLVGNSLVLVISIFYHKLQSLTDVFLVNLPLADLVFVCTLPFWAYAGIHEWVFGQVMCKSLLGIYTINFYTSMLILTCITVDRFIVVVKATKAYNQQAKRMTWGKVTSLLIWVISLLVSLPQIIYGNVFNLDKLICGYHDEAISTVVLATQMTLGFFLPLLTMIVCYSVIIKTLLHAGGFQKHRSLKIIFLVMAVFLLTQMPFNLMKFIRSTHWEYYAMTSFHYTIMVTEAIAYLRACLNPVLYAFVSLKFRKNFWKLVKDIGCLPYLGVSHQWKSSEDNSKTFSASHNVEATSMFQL
APJ antag = APJ receptor antagonism; P35414; CHO-K1 APJ beta-arrestin complementation, luminescence; inhibition, % at 20 µM; hit rate 0.32% among 330,000; AID 2521;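 active = inhibition above about 40% at 20 µM, limit read from the data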;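 also: cells challenged with 10 nM apelin-13 agonist together with compound; plate controls were apelin-13 plus DMSO wells for no effect and DMSO wells lacking apelin-13 for full effect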
EBI2 block = antagonists of human EBI2 receptor; AID 651636; hit rate 0.81% among 360,000; inhibition, % at 5 µM; EBI2 beta-arrestin recruitment, luminescence, 7a,25-OHC stimulated; P32249; in the data active = inhibition above about 38%;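 also: enzyme fragment complementation signal reports receptor beta-arrestin coupling in cells; 0% = agonist plus DMSO wells and 100% = wells without agonist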
APJ agonist = agonists of human APJ apelin receptor; CHO-K1 APJ PathHunter beta-arrestin, luminescence; 0% DMSO wells, 100% apelin; activation, % at 20 µM; hit rate 0.11% among 330,000;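 active = activation more than six SD over the plate average, tested at 20 µM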;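 also: 0% = DMSO alone and 100% = apelin-13 at 10 nM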
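Incubation: overnight seeding, 90 min compound at 25 °C, 1 h detection; test system: PathHunter CHO-K1 APJ (AGTRL-1) beta-arrestin reporter cells; amount: 1000 cells/well; doses: one dose, 20 µM compound, 1% DMSO; measured by: beta-gal luminescence; measure: agonist-driven arrestin binding to APJ; benchmarks: negative DMSO alone, positive Apelin-13 at 10 nM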
EBI2 conf = confirmation of human EBI2 receptor antagonists; shares compounds with EBI2 block; EBI2 beta-arrestin luminescence, 7a,25-OHC antagonism; inhibition, % at 5 µM; hit rate 29% among 2,400; AID 651997;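 active = inhibition of at least 50%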
EBI2 ag = activates EBI2, counter-screen for EBI2 antagonists; EBI2-expressing cells, agonist mode, luminescence, 60 min; 0% vehicle, 100% 7α,25-dihydroxycholesterol control; activation, % at 5 µM; shares compounds with EBI2 block; 2,400 tested, under 10 active;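 active = activation of at least 50%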
bGal cs = counter-screen for EBI2 antagonists: E. coli beta-galactosidase inhibition. shares compounds with EBI2 block. purified beta-galactosidase, luminescent Galacton Star, 15 min. inhibition, % at 5 µM. hit rate 1% among 2,400;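 active = replicate-average signal at least 3 plate SD below neutral wells, shown as high inhibition, flagging enzyme-inhibiting false positives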;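 also: 0% = DMSO wells with enzyme and 100% = wells lacking enzyme; higher means stronger loss of beta-gal luminescence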
* = called active by the depositor; nt = no result given. Only some compounds are listed: those with a hit (about 1.5% of all), similar ones and a draw of the others.

SMILES	CCR6 antag	CXCR6 inh	APJ antag	EBI2 block	APJ agonist	EBI2 conf	EBI2 ag	bGal cs
Cc1ccc(OCC(=O)N2CCN(CC3CC4C=CC3C4)CC2)cc1 (stereo not given)	18	-6	17	84*	-2	62*	-1	-5
COc1ccc(O)c2c(=O)c3c(OC)cc4c(c3oc12)C1C=COC1O4 (stereo not given)	10	-1	17	53*	-2	nt	nt	nt
CC1CC2(C)C(CCC3C2CCC2(C)C(OP(=O)(N4CC4)N4CC4)CCC32)CC1=O (stereo not given)	-2	5	nt	1	nt	nt	nt	nt
Cc1ccc(N(C)C(=O)Oc2ccc(C(=O)c3ccc(Cl)cc3)cc2)cc1	-2	12	11	78*	-2	44	-1	-17
CS(=O)(=O)c1ccc(C2=C(CNC(=O)c3nccs3)[C@H]3CC[C@@H](C2)N3Cc2ccco2)cc1	nt	1	nt	-2	nt	nt	nt	nt
C[C@]12CCC3C(CC[C@H]4C[C@@H](O)[C@H](O)C[C@]34C)C1CC[C@@H]2O (stereo not given in full)	2	2	5	-7	-1	nt	nt	nt
Cc1ccc(N2C(=O)NC(=O)/C(=C/C=C/c3ccco3)C2=O)cc1	53*	36	-38	45*	3	nt	nt	nt
CC(=O)N1Cc2cnnn2-c2ccccc2C1C#N (stereo not given)	3	1	nt	-2	nt	nt	nt	nt
Cc1nc2cc(C(F)(F)F)ccc2n1C1CCN(Cc2nnnn2CCc2ccccc2)CC1	-3	-4	-12	37*	-4	45	1	3
Cc1ccccc1-n1c(/C=C/c2ccccn2)nc2ccccc2c1=O	13	8	-13	5	-3	nt	nt	nt
Cc1cc2c(cc1C)NP(=S)(c1ccccc1)N2	3	5	nt	-6	nt	nt	nt	nt
COc1ccc(CC(=O)C2C(=O)N(C)c3ccccc32)cc1OC (stereo not given)	11	-1	nt	-5	nt	nt	nt	nt
CCn1c(O)c(N=Nc2cccc(S(=O)(=O)N3CCOCC3)c2)c(=O)n(CC)c1=S	24	3	20	12	-5	nt	nt	nt
CN1C2CCC1/C(=C/c1ccccn1)C(=O)/C2=C\c1ccccn1	49	38*	nt	30	nt	nt	nt	nt
O=C1NCN(c2ccccc2)C12CCN(C(c1cc3ccccc3o1)c1nnnn1C1CCCCC1)CC2 (stereo not given)	nt	-4	nt	-15	nt	nt	nt	nt
CCOC(=O)c1cncn1[C@@H](C)c1ccccc1	7	3	-2	56*	0	30	-1	2
COc1ccc(OCC(=O)N2CCN(Cc3ccc4c(c3)OCO4)CC2)cc1	7	-1	17	86*	-1	59*	0	9
Brc1ccc(C2N3CCCN23)cc1 (stereo not given)	1	2	11	-11	1	nt	nt	nt
O=C(COc1ccc(Cl)cc1)N1CCN(Cc2ccccc2)CC1	5	-6	15	91*	2	66*	-1	-5
O=C(C1CCN(c2nc3ccc(Br)cc3s2)CC1)N1CCC2(CC1)OCCO2	12	5	-3	56*	-1	12	0	0
CC1C(=O)CC2(C(C)C)CC12 (stereo not given)	nt	0	nt	-5	nt	nt	nt	nt
O=C1NC(=O)N(c2ccccc2)C(=O)/C1=C\C=C\c1ccccc1	33	53*	0	16	6	nt	nt	nt
COc1ccc(OCC(=O)N2CCN(Cc3ccc(SC)cc3)CC2)cc1	2	-4	8	71*	-3	50*	0	-3
CCc1ccc(N2C(=O)NC(=O)/C(=C\C=C\c3ccco3)C2=O)cc1	36	34	-10	35	-2	nt	nt	nt
COc1ccccc1OCC(=O)N1CCN(Cc2ccc3c(c2)OCO3)CC1	4	-1	11	0	0	nt	nt	nt
c1ccc(CN2Cc3ccccc3-n3nncc3C2)nc1	nt	5	nt	1	nt	nt	nt	nt
Cc1ccc(N2C(=O)NC(=O)/C(=C/c3cnn(-c4ccc(C)cc4)c3)C2=O)cc1	49	43*	12	43	0	nt	nt	nt
COC(=O)C1=C(c2ccc(F)cc2OCc2ccccc2)C[C@@H]2CC[C@H]1N2C(=O)NCCOc1ccc(OC)cc1	20	14	5	48*	-4	40	0	0
CCCCn1c(N)c(C(=O)OCC2CCCO2)c2nc3ccccc3nc21 (stereo not given)	11	2	19	2	-5	nt	nt	nt
